Assay outcomes from PubChem BioAssay.
A selection: hits, their analogues and other compounds. The true share with any hit is near 3.5%.
RGS4 inh: RGS4 inhibitors, primary screen, cell-based, HEK293 M3R inducible RGS4, calcium flux; Fluo-4 calcium flux; active compounds read high; triggered by carbachol at its EC20; actives 0.45% (n = 310,000); AID 463165, 2010; B-score at 10 µM; Regulator of G-protein signaling 4 (Homo sapiens), P49798;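 active = B-score, a plate-corrected calcium signal, over three deviations above library mean, with baseline fluorescence within five deviations of library mean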;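 note: RGS4 expression induced by doxycycline in cells with stable M3 receptor; B-score is computed from the integrated fluorescence ratio over baseline after carbachol; higher B-score means a larger calcium signal and so more RGS4 inhibition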
Target sequence (P49798 whole entry, looked up): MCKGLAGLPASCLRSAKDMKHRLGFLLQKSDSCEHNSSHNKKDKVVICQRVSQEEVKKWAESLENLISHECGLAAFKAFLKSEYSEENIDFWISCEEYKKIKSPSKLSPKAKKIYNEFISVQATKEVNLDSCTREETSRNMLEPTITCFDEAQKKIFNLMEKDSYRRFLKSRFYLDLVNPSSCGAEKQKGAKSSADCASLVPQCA
MrgX1 antag: antagonists of human MrgX1 receptor, primary screen, HEK293 cells, Fluo-4 calcium flux. B-score at 10 µM. Mas-related G-protein coupled receptor member X1 (Homo sapiens), Q96LB2. BAM8-22 antagonism; active compounds read low. actives 1.3% (n = 310,000);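 active = calcium-response B-score plate-corrected more than 3 library SD below zero, starting fluorescence within 5 deviations, no agonist response on first addition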;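 note: peak minus trough fluorescence over baseline after final BAM8-22 challenge near maximal dose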
Target sequence (Q96LB2 whole entry, looked up): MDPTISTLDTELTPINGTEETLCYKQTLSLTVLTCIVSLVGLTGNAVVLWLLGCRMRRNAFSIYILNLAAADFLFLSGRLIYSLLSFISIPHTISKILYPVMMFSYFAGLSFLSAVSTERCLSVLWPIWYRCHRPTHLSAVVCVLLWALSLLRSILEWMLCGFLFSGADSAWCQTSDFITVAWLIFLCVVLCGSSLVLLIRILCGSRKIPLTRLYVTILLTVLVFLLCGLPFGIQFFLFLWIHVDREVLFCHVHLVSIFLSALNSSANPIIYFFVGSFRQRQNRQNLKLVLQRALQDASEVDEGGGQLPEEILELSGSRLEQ
MrgX1 allo act: positive allosteric modulators of MrgX1, primary screen, HEK293 cells, Fluo-4 calcium flux; actives 0.63% (n = 310,000); AID 588675, 2011; FDSS; active compounds read high; B-score at 10 µM;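 active = plate-corrected calcium response at least 3 library SD above typical, normal starting fluorescence, not activating the receptor alone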;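 note: compound read alongside a low EC10 to EC30 dose of BAM8-22 agonist; peak minus trough fluorescence over baseline measured at the second addition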
RGS4 act: RGS4 potentiators or activators, primary screen, cell-based, HEK293 M3R inducible RGS4, calcium flux; actives 0.92% (n = 310,000); AID 463111, 2010; carbachol calcium flux Fluo4; active compounds read low; B-score at 10 µM;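 active = B-score of the integrated calcium signal more than 4 SD below the library mean, with starting fluorescence not abnormally high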;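 note: negative B-score means reduced calcium response which marks RGS4 activation or potentiation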
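Reagent: ECmax carbachol challenge; Test system: M3R-expressing HEK293 line, RGS4 induced by doxycycline; Schedule: overnight RGS4 induction, 30 min dye load 37 °C, 20 min compound RT; Detection: calcium dye Fluo4 fluorescence; Read-out: Agonist-evoked peak-minus-minimum fluorescence over baseline, integrated ratio, B score.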
MrgX1 ag: agonists of human MrgX1 receptor, primary screen, HEK293 cells, Fluo-4 calcium flux; B-score at 10 µM; actives 0.44% (n = 310,000); Mas-related G-protein coupled receptor member X1 (Homo sapiens), Q96LB2; Fluo-4 calcium fluorescence, agonist mode; active compounds read high; AID 588627, 2011;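 active = calcium response B-score plate-corrected fluorescence ratio at least 3 library SD, with starting fluorescence B-score inside 5 SD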
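System: HEK293 cells stably expressing human MrgX1 receptor; Dosing: test compound in the initial addition of three; Schedule: overnight plating, then 30 min 37 °C plus 30 min room-temperature dye loading; Detection: kinetic calcium dye fluorescence, Fluo-4 NW; Controls: per-plate positive and negative controls for Z′ factor.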
RGS4 block valid: enhanced carbachol calcium response, M3R/RGS4 cells, RGS4 inhibitor project, cell-based, validation screen, HEK293 M3R/RGS4, calcium flux; shares compounds with RGS4 inh; carbachol calcium Fluo-4 fluorescence; carbachol added at its EC20; 0 = buffer wells, 100 = carbachol control; calcium response, % at 10 µM; actives 65% (n = 1,700);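 active = duplicate-averaged calcium response above the buffer-only control mean plus 5 SD of those controls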;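 note: integrated fluorescence ratio F max minus min over baseline F0; higher response in RGS4-induced cells means RGS4 inhibition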
RGS4 uninduced: carbachol calcium response in non-induced M3R cells, confirmation, counter-screen for RGS4 inhibitor project, cell-based, HEK293 M3R; shares compounds with RGS4 inh; carbachol calcium Fluo-4; submaximal (EC20) carbachol stimulus; buffer wells 0%, carbachol control wells 100%; activity (percent), % at 10 µM; actives 20% (n = 1,900); AID 493000, 2010; call rule not given here;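 note: RGS4 induction absent so cells express M3R without RGS4; higher means more calcium signal and flags a non-specific hit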
M3R basal Ca ctr: second RGS4 inhibitor counter-screen in uninduced cells lacking carbachol; shares compounds with RGS4 inh; HEK293 M3R/RGS4 non-induced, Fluo-4 calcium, no carbachol; normalised: buffer wells 0%, carbachol wells 100%; calcium response (agonist-mode artifact), % at 10 µM; actives 22% (n = 1,900); AID 493001;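 active = duplicate-averaged calcium rise in uninduced cells above buffer wells' mean plus 5 SD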
Each line names hits and unclear results; the compound was inactive in the other large screens (follow-up assays come after a bar, where shown).

COc1ccc(S(=O)(=O)NCCC(=O)NCc2ccccc2)cc1	none | RGS4 block valid inactive | RGS4 uninduced inactive | M3R basal Ca ctr inactive
CCCC(=O)N(C1CC(C)C(C#N)(C#N)C1(C#N)C#N)N(C)C (centres undefined)	RGS4 inh 7.7 | RGS4 block valid 30% | RGS4 uninduced inactive | M3R basal Ca ctr 22%
O=C(/C=C/c1ccccn1)c1cc(Cl)cc(Cl)c1O	RGS4 inh 15 | RGS4 block valid 26% | RGS4 uninduced 64% | M3R basal Ca ctr inactive
CC(C)OP(=O)(OC(C)C)/C(C=O)=N\Nc1ccc([N+](=O)[O-])cc1	RGS4 inh 6.6 | RGS4 block valid 13% | RGS4 uninduced inactive | M3R basal Ca ctr inactive
CC(=O)C1=NOC(CNc2ncc(C(F)(F)F)cc2Cl)C1 (centres undefined)	none | RGS4 uninduced inactive | M3R basal Ca ctr inactive
O=C(COC(=O)c1ccc2c(c1)C(=O)N(Cc1ccco1)C2=O)NCC(F)(F)F	none
Cc1ccccc1-n1ncc2c1CC(C)(C)CC2NC(=O)CCN1Cc2ccccc2C1=O (centres undefined)	none
Cc1ccc(/C=N/NC(=O)Cc2c[nH]c3ccccc23)c(C)c1	RGS4 inh 6.9 | RGS4 block valid 31% | RGS4 uninduced inactive | M3R basal Ca ctr 42%
CCOC(=O)/C=C/C(=O)OCC(=O)N1CCN(C(=O)c2ccco2)CC1	RGS4 inh 5.72 | RGS4 block valid 18.0% | RGS4 uninduced inactive | M3R basal Ca ctr inactive
Cc1cc(/C=C(\C#N)c2nc3ccccc3[nH]2)c(C)n1C	none
COc1cc(C2CC(c3ccccc3)=NN2c2ccccc2)ccc1OCC(=O)O (centres undefined)	none
COC(=O)c1sc(NC(=O)CSc2nc3cccnc3n2C2CCCCC2)nc1C	RGS4 inh 4.94 | RGS4 block valid 9.5% | RGS4 uninduced inactive | M3R basal Ca ctr inactive
CN(Cc1ccccn1)C(=O)CC1C(=O)NCCN1Cc1ccc(F)cc1Cl (centres undefined)	none | RGS4 block valid inactive | RGS4 uninduced inactive | M3R basal Ca ctr 13.5%
COCCNC(=S)N(CCCN(C)C)Cc1cc2cc3c(cc2[nH]c1=O)OCCO3	none | RGS4 block valid inactive | RGS4 uninduced inactive | M3R basal Ca ctr inactive
COc1cc(/C=N/NC(=S)Nc2cccc(Cl)c2C)ccc1OCC(=O)N1CC(C)OC(C)C1 (centres undefined)	RGS4 inh 12.9 | RGS4 block valid inactive | RGS4 uninduced inactive | M3R basal Ca ctr inactive
CCOC(=O)CC(=O)Nc1ccsc1C(N)=O	none
Cc1cc(C)c2[nH]c(=O)c(C(c3nnnn3C(C)(C)C)N(Cc3ccco3)CC3CCCO3)cc2c1 (centres undefined)	none | RGS4 block valid inactive | RGS4 uninduced inactive | M3R basal Ca ctr inactive
CCOC(=O)c1ccc(-n2c(CN(CC)CC)nc3ccc([N+](=O)[O-])cc3c2=O)cc1	none
COc1ccc(NC(=O)/C(Cl)=C(/Cl)S(=O)(=O)Cc2ccccc2)cn1	RGS4 inh 18 (no result: MrgX1 antag, MrgX1 allo act, MrgX1 ag) | RGS4 block valid 69% | RGS4 uninduced 48% | M3R basal Ca ctr 15%
Cc1c(C)c2ccc(OCC(=O)NCCCn3ccnc3)cc2oc1=O	none
N#CC1=C2N=C(N)c3ccccc3N2C2=C(C(=O)CCC2)C1c1ccc(Cl)cc1 (centres undefined)	RGS4 inh 7.5 | RGS4 block valid 20% | RGS4 uninduced 28% | M3R basal Ca ctr 24%
NC(=O)C1=NOC(CNc2ncc(C(F)(F)F)cc2Cl)C1 (centres undefined)	none | RGS4 block valid inactive | RGS4 uninduced inactive | M3R basal Ca ctr inactive
COc1ccc(NS(=O)(=O)c2ccc(C)c(C(=O)N3CCC3)c2)cc1	none
CCN(CC)CCn1c(SCC(=O)Nc2cccc(OC)c2)nc2c(sc3ccccc32)c1=O	none
CCOC(=O)C1CCN(Cc2cc(=O)oc3cc(C)ccc23)CC1	RGS4 inh 5.5 | RGS4 block valid inactive | RGS4 uninduced inactive | M3R basal Ca ctr inactive
CCOC(=O)N1CCc2c(sc3c2c(=O)n(Cc2ccccc2)c(=O)n3Cc2ccc(C)cc2)C1	RGS4 inh 8.68 | RGS4 block valid 38.0% | RGS4 uninduced 30.0% | M3R basal Ca ctr inactive
COc1ccc(C2=NN(c3ccc(C(=O)O)cc3)C(c3ccc(OC)c(OC)c3)C2)cc1 (centres undefined)	RGS4 inh 9.3 | RGS4 block valid 18% | RGS4 uninduced 38% | M3R basal Ca ctr inactive
COc1ccc(NC(=S)N2CCc3ccccc3C2)cc1OC	none
COC(=O)C1=C(C)N(C)C(=O)NC1c1cccc2ccccc12 (centres undefined)	none
O=C(NCc1ccccn1)C(=O)Nc1cc2c3c(c1)CC(=O)N3CCC2	none
COc1cc(C(=O)Nc2cccc3cccnc23)cc(OC)c1OC	none | RGS4 block valid inactive | RGS4 uninduced inactive | M3R basal Ca ctr inactive
Cc1ccc(C(=O)N/N=C/c2ccc(OC(=O)c3ccccc3Cl)cc2)cn1	none
O=C1CC(N2CCN(c3ccccc3)CC2)C(=O)N1c1cccc(Br)c1 (centres undefined)	none
C#CCOCCOCCOCCNc1nc(N2CCN(C(=O)CCCCCCCCCCNC(=O)[C@@H](CCSC)n3cc(CCO)nn3)CC2)nc(N2CCN(C(=O)CCCCCCCCCCNC(=O)[C@H](CCCN=C(N)N)n3cc(C[C@@H](C)CC)nn3)CC2)n1	none (no result: RGS4 inh, RGS4 act)
CCOC(=O)Nc1ccc2c(c1)N(C(=O)CCN1CCN(C)CC1)c1ccccc1S2	none
COc1ccc(Cn2c3ccc(OC)cc3c3nc4ccccc4nc32)cc1	none
COC(=O)c1cc(=O)n(CCc2ccc(OC)c(OC)c2)c(=Nc2ccc(F)c(Cl)c2)s1	RGS4 inh 5.4 | RGS4 block valid 13.0% | RGS4 uninduced inactive | M3R basal Ca ctr 10.5%
COc1ccc(C2C=C(C)Nc3ncnn32)cc1 (centres undefined)	none
CS(=O)(=O)N1N=C(c2ccccc2)CC1c1ccc2c(c1)OCO2 (centres undefined)	none
CC(Nc1nc(-c2ccc(F)cc2)cs1)c1nc2cc(Cl)c(N3CCCCC3)cc2n1CCOCCO (centres undefined)	none | RGS4 block valid inactive | RGS4 uninduced inactive | M3R basal Ca ctr inactive
CCOc1ccc(S(=O)(=O)n2c([N+](=O)[O-])cnc2C)c(C)c1C	none
CN(CC1CCCO1)S(=O)(=O)c1ccc(C(=O)Nc2ccc(S(N)(=O)=O)cc2)cc1 (centres undefined)	none
